# Measured values of several laboratories.
# Target: Ephrin type-A receptor 3 (EPHA3, Homo sapiens, UniProt P29320)
# Sequence (P29320 21-983, as in one of the studies): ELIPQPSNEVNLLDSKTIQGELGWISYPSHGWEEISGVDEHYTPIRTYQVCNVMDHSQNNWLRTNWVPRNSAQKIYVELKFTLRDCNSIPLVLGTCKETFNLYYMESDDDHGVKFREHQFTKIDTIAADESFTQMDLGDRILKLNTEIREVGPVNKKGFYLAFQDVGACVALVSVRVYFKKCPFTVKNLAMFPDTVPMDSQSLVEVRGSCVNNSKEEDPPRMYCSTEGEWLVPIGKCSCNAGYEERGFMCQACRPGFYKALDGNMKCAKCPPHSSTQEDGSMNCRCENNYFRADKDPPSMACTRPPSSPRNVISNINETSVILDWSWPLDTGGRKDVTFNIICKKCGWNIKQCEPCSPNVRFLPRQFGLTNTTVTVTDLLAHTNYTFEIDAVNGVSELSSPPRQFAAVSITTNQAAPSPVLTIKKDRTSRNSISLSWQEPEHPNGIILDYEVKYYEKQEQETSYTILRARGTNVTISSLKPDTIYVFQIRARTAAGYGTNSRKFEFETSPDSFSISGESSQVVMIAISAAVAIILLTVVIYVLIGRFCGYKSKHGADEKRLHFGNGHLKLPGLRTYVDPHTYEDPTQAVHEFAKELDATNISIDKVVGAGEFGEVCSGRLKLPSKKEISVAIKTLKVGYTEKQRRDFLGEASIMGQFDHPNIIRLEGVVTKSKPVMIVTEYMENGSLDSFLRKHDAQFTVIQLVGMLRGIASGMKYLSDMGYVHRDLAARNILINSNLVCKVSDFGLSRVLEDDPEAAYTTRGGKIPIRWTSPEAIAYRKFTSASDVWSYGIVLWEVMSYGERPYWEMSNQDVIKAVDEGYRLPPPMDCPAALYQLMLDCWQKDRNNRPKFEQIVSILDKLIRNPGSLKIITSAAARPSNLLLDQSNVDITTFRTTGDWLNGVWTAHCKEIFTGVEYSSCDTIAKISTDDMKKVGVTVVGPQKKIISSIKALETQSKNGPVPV
Structure (SMILES),assay,setting,quantity,result
Cn1cncc1[C@](O)(COc1ccc(C#N)cc1-c1ccc(OC(F)(F)F)cc1)c1ccc(C#N)cc1,"cell-free assay, competition with immobilised ligand",1 µM,remaining binding,90%
Cn1cc(-c2cc(F)cc(N3CCn4c(cc5c4CCCC5)C3=O)c2CO)cc(Nc2ccc(N3CCN(C4COC4)CC3)cn2)c1=O,"enzyme activity, inhibitor",0.1 µM,inhibition,10%
O=c1[nH]c2ccccc2n1C1CCN(Cc2ccc(-c3[nH]c4cc5ncnc5cc4nc3-c3ccccc3)cc2)CC1,cell-free assay,0.5 µM,remaining signal,71.9%
Cc1nn(C)cc1-c1nc2c(N3CCN(Cc4ccc(Cl)cc4)CC3)c(Cl)cnc2[nH]1,"binding, competition with immobilised ligand",1 µM,remaining binding,100%
N#CC1(c2ccccn2)CCN(Cc2cc(C(=O)O)c(=O)n3ccccc23)CC1,"cell-free assay, competition with immobilised ligand",1 µM,remaining binding,75%
Cn1cc(-c2cccc(N3CCc4c(sc5c4CC(C)(C)C5)C3=O)c2CO)cc(Nc2ccncn2)c1=O,"enzyme activity, inhibitor",1 µM,inhibition,-7%
COc1ncccc1-c1cnn2ccc(N3CCN(C(=O)OC(C)C)CC3)nc12,"binding, competition with immobilised ligand",1 µM,remaining binding,83%
CC(C)(C)c1cc(C=C(C#N)C#N)cc(Br)c1O,"enzyme activity, inhibitor",0.5 µM,remaining activity,102%
Nc1ncc(-c2nc(N3CCOCC3)nc(N3CCOCC3)n2)c(C(F)F)n1,"cell-free assay, competition with immobilised ligand",10 µM,remaining binding,69%
COc1cc(Nc2ncc(F)c(Nc3ccc4c(n3)NC(=O)C(C)(C)O4)n2)cc(OC)c1OC,"binding, competition with immobilised ligand",10 µM,inhibition,90%
